Measured values: ChEMBL document CHEMBL1667846, “Optimization of a novel class of benzimidazole-based farnesoid X receptor (FXR) agonists to improve physicochemical and ADME properties” (Bioorg Med Chem Lett, 2011)
Converted amounts (≈) assume the structure as drawn.

Experiments:
[1] = Solubility of the compound in 0.05 M phosphate buffer at pH 6.5; type: physicochemical
[2] = Lipophilicity log D of the compound at pH 7.4; type: physicochemical; settings: buffer
Summary of the method: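 Lipophilicity measured as log D at pH 7.4.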

[3] = Cmax in C57BL/6 mouse at 4 mg/kg, iv or 10 mg/kg, po; type: ADME, organism-based; settings: in vivo
Summary of the method: (§1)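 Male C57BL/6 mice (4 mg/kg iv, 10 mg/kg po) and male Wistar rats (2 mg/kg iv, 5 mg/kg po), single doses. Oral vehicle was 7.5% gelatin in 0.62% aqueous NaCl. Intravenous vehicle was 30% N-methylpyrrolidinone in aqueous 100 mM TRIS buffer pH 8.5. Reported parameters were Cl, Cmax/dose, Vss, AUC/dose, t1/2 and oral bioavailability F.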

[4] = Volume of distribution at steady state in C57BL/6 mouse at 4 mg/kg, iv; type: ADME, organism-based; design: dose 4 mg/kg, route intravenous; settings: in vivo, read-out: Vdss; summary of the method: as §1
[5] = AUC in C57BL/6 mouse at 4 mg/kg, iv or 10 mg/kg, po; type: ADME, organism-based; settings: plasma; summary of the method: as §1
[6] = Oral bioavailability in C57BL/6 mouse at 4 mg/kg, iv or 10 mg/kg, po; type: ADME, organism-based; settings: in vivo; summary of the method: as §1
[7] = Cmax in Wistar rat at 2 mg/kg, iv or 5 mg/kg, po; type: ADME, organism-based; settings: in vivo; summary of the method: as §1
[8] = Volume of distribution at steady state in Wistar rat at 2 mg/kg, iv or 5 mg/kg, po; type: ADME, organism-based; settings: in vivo, read-out: Vdss; summary of the method: as §1
[9] = AUC in Wistar rat at 2 mg/kg, iv or 5 mg/kg, po; type: ADME, organism-based; settings: plasma; summary of the method: as §1
[10] = Oral bioavailability in Wistar rat at 2 mg/kg, iv or 5 mg/kg, po; type: ADME, organism-based; settings: in vivo; summary of the method: as §1

solubility [1] [µg/mL]	logD [2]	SMILES	other results
88 (≈ 168 µM)	3.06	O=C(O)c1ccc(NC(=O)[C@H](C2CCCCC2)n2c(-c3ccc(Cl)cc3)nc3cc(F)c(F)cc32)cc1	
280 (≈ 468 µM)	2.32	O=C(Nc1ccc(OC2(C(=O)O)CC2)cc1F)[C@H](C1CCCCC1)n1c(-c2ccc(Cl)cc2)nc2cc(F)c(F)cc21	
< 1	> 4	O=C(NC1CCCCC1)[C@H](C1CCCCC1)n1c(-c2ccc(Cl)cc2)nc2cc(F)c(F)cc21	
490 (≈ 866 µM)	2.96	O=C(Nc1ccc(-c2nnn[nH]2)cc1F)[C@H](C1CCCCC1)n1c(-c2ccc(Cl)cc2)nc2cc(F)c(F)cc21	
395 (≈ 745 µM)	2.49	O=C(N[C@H]1CC[C@H](C(=O)O)CC1)[C@H](C1CCCCC1)n1c(-c2ccc(Cl)cc2)nc2cc(F)c(F)cc21	
465 (≈ 835 µM)	1.91	COc1ccc(-c2nc3cc(F)c(F)cc3n2[C@H](C(=O)N[C@H]2CC[C@H](C(=O)O)CC2)C2CCCCC2)c(OC)n1	
17 (≈ 33.9 µM)	> 4	O=C(N[C@H]1CC[C@H](O)CC1)[C@H](C1CCCCC1)n1c(-c2ccc(Cl)cc2)nc2cc(F)c(F)cc21	
175 (≈ 315 µM)	2.34	O=C(O)c1ccc(NC(=O)[C@H](C2CCCCC2)n2c(-c3ccc(Cl)cc3)nc3ccccc32)c(C(F)(F)F)c1	
32 (≈ 59.5 µM)	2.83	Cc1cc(C(=O)O)ccc1NC(=O)[C@H](C1CCCCC1)n1c(-c2ccc(Cl)cc2)nc2cc(F)c(F)cc21	
115 (≈ 212 µM)	2.66	O=C(O)c1ccc(NC(=O)[C@H](C2CCCCC2)n2c(-c3ccc(Cl)cc3)nc3cc(F)c(F)cc32)c(F)c1	Cmax/dose [3]: 205 ng/mL; Vd [4]: 1.24 L/kg; AUC [5]: 5430 ng·h/mL; bioavailability [6]: 33%; Cmax/dose [7]: 270 ng/mL; Vd [8]: 0.62 L/kg; AUC [9]: 3030 ng·h/mL; bioavailability [10]: 59%
51 (≈ 91.3 µM)	2.98	O=C(O)c1ccc(NC(=O)[C@H](C2CCCCC2)n2c(-c3ccc(Cl)cc3)nc3cc(F)c(F)cc32)c(Cl)c1	
< 1	> 4	O=C(NC1CCCCC1)[C@H](C1CCCCC1)n1c(-c2ccc(Cl)cc2)nc2cc(F)c(Cl)cc21	
